PABP polyA inh = PABP-poly(A) binding inhibition | actives 1% (n = 290,000) | inhibition, % at 35 µM | AID 2014 | PABP-poly(A) RNA binding, fluorescence polarization;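 note: calls also rest on retests at 20 µM and on dose response follow-up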
eIF4H inh = inhibitors of RNA binding by human eIF4H. eIF4H fluorescence polarization binding assay. actives 0.94% (n = 290,000). inhibition, % at 35 µM. AID 2012. Q15056;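 note: calls also rest on retests at 20 µM and on dose response follow-up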
NS3 helicase inh = HCV NS3 helicase inhibition | inhibition, % at 10.9 µM | NS3 helicase DNA unwinding, Cy5 molecular beacon fluorescence | actives 0.56% (n = 290,000);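 active = inhibition above the mean of all tested compounds plus 3 SD, set per campaign, cut at about 35% in these data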;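 note: 0% = DMSO wells and 100% = thioflavine S control wells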
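System: NS3 helicase fragment of HCV / Schedule: 1 h at 25 °C / Control set: DMSO alone as 0% and 110 µM thioflavine S as 100% / Reagent: Cy5/quencher beacon DNA duplex and ATP to start / Technique: Cy5 fluorescence / Replication: singlicate / Evaluation: % inhibition of end-to-start signal ratio versus controls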
MLLE-PAM2 inh = blocks PAM2 peptide binding to the PABP1 MLLE domain. P11940. AID 588489. inhibition, % at 20 µM. actives 0.36% (n = 360,000). GST-MLLE / FITC-PAM2 fluorescence polarization; in the data active = inhibition above about 35%, passing the limit was not always enough;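 note: plate controls were DMSO wells with GST-MLLE for no effect and wells lacking GST-MLLE protein for full effect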
HCV core dimer = blocks dimerization of HCV core protein. TR-FRET GST/Flag-core106 dimerization, 1536-well. inhibition, % at 5 µM. actives 0.33% (n = 300,000). AID 1899;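 active = inhibition above the mean of all tested compounds plus 3 SD, set per screening campaign, cut at about 45% in these data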
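System: GST-tagged and Flag-tagged HCV core protein residues 1-106 / Input: core106 proteins, GST 13.5 nM and Flag 17 nM / Buffer or medium: KF-containing HEPES buffer, pH 7.45, DTT, CHAPS, BSA / Probe or stimulus: Eu-anti-GST and XL665-anti-Flag labelled anti-tag antibodies / Schedule: 4 h, 22.5 °C incubation / Technique: TR-FRET 671 and 617 nm emission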
DNA FID counter-1 = counter-screen for HCV NS3 helicase inhibitors: DNA intercalator displacement; DNA fluorescent intercalator displacement, fluorescence; AID 1845; inhibition, % at 7.9 µM; actives 0.17% (n = 290,000); in the data active = inhibition above about 37%;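 note: 0% = vehicle and 100% = reference compound; higher means more ethidium bromide displaced from hairpin DNA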
NS3 hel confirm = HCV NS3 helicase inhibition, confirmation assay | shares compounds with NS3 helicase inh | NS3 helicase DNA unwinding, Cy5 molecular beacon fluorescence | inhibition, % at 10.9 µM | actives 31% (n = 1,600);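 active = inhibition above the mean of all tested compounds plus 3 SD, cutoff set per campaign, cut at about 36% in these data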
DNA FID counter-2 = displaces DNA intercalator in HCV helicase counter-screen. inhibition, % at 7.9 µM. actives 4% (n = 1,600). DNA fluorescent intercalator displacement, fluorescence. shares compounds with NS3 helicase inh; in the data active = inhibition above about 37%;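 note: 0% = vehicle and 100% = reference compound; higher means more displacement of ethidium bromide from the DNA hairpin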
FID counter DR = DNA intercalator displacement in dose response. fluorescent intercalator displacement from DNA, fluorescence. IC50, µM. shares compounds with NS3 helicase inh. 120 tested, under 10 active. AID 2172
* marks the source's active call; other numbers are inactive results; i = inactive; ? = inconclusive; . = not tested or not shown. Hits are enriched below; roughly 2% of the tested compounds scored in any of these assays. Unless noted, the rule behind the calls is not given here.

SMILES	PABP polyA inh	eIF4H inh	NS3 helicase inh	MLLE-PAM2 inh	HCV core dimer	DNA FID counter-1	NS3 hel confirm	DNA FID counter-2	others
COCCn1c(=S)[nH]c2sc3c(c2c1=O)CCCC3	6.8	5.4	52.4*	0.0	-9.4	-19.4	-9.4	-5.7
O=C(CC1SC(=O)N(c2ccccc2)C1=O)Nc1ccccc1 (stereo unspecified)	-2.9	-2.0	37.9*	49.5*	-3.7	-17.0	-22.5	12.1
CC(C)OC(=O)/C(=C/c1ccco1)c1ccccc1	-7.9	-4.7	60.5*	-5.2	1.7	-15.1	-19.5	-9.0
CC(NC(=O)c1ccc(NC2=NC3CS(=O)(=O)CC3S2)cc1)c1ccccc1 (stereo unspecified)	-3.1	-6.7	2.9	-95.3	-7.3	-4.8	.	.
CCOC(=O)Nc1ccc(N2CCOCC2)c(S(=O)(=O)Nc2ccc(Cl)cc2)c1	.	.	.	-6.7	.	.	.	.
O=C(NC(=S)NC1CCSC1=O)c1ccc([N+](=O)[O-])cc1 (stereo unspecified)	6.0	1.0	42.9*	47.7*	3.6	-5.3	-17.3	12.8
Cc1ccc(C(=O)N/N=C\c2ccc(-c3ccc(Cl)c(Cl)c3)o2)cn1	-8.4	-5.4	69.4*	-13.1	3.6	-25.7	-7.5	-7.1
O=C(c1cccc(S(=O)(=O)Nc2ccccc2Cl)c1)N1CCC1	.	.	.	4.3	-2.2	.	.	.
COc1ccc(S(=O)(=O)N2Cc3ccccc3CC2C(=O)Nc2ccc3c(c2)OCO3)cc1 (stereo unspecified)	4.3	-0.6	-1.6	-11.2	11.9	-16.9	.	.
COC(=O)c1ccc2nc(-c3ccccc3)c(Cc3ccccc3OC)n2c1	.	.	.	-4.5	.	.	.	.
Cc1cc(C)c(-c2c(O)c3cccc4c3n(c2=O)CCC4)c(C)c1	-3.5	7.6	40.4*	5.1	-4.0	-26.4	-15.5	-3.0
COc1cc(/C=C2/C(=O)NN(c3ccc(Cl)cc3)C2=O)cc(Br)c1O	-2.8	25.8	22.7	-163.7	-6.3	-12.5	.	.
CS(=O)(=O)c1sc2nc(-c3cccs3)cc(-c3ccccc3)c2c1N	?	?	46.1*	6.3	51.3*	-9.5	78.3*	10.4
CCOC(=O)Cc1csc(N/N=C\c2ccc(N(C)C)cc2)n1	1.5	3.2	49.8*	-112.1	17.8	-19.8	-15.9	2.0
C[C@H]1CNC(=O)c2c(C(=O)NC3CCN(C(=O)OC(C)(C)C)CC3)ncn21	.	.	.	0.9	.	.	.	.
S=c1nc(-c2ccccn2)c(-c2ccccn2)n[nH]1	.	.	.	8.4	.	.	.	.
CC(=O)Nc1sc2c(c1C#N)CC(C)(C)NC2(C)C	-1.9	-5.1	11.4	6.0	0.0	-1.2	.	.
Cc1ccc2nc(N3CCN(C)CC3)c(C#N)cc2c1	-7.6	3.3	-2.2	13.6	-5.3	2.8	.	.
N#CC1=C(N)Oc2ccc3ccc(O)cc3c2C1c1ccsc1 (stereo unspecified)	7.6	?	53.3*	121.5	.	-45.3	-11.2	-57.2
CCCSc1cc(NCCOC(C)=O)c([N+](=O)[O-])c2nonc12	4.3	95.4	17.5	7.9	4.3	1.6	.	.
Cc1[nH]c2ccccc2c1N=Nc1ccccc1C(=O)O	4.5*	98.7	44.0*	-16.2	-19.6	-23.0	5.5	13.1
Cc1ccc(NC(=O)c2cc(NC(=O)c3ccccc3C(=O)O)ccc2N2CCCCC2)cc1	7.7	-0.4	45.5*	1.8	24.3	-16.9	75.1*	-5.9
O=C(Nc1nc(=O)c2ccccc2s1)c1ccc(Cl)cc1	-20.7	1.4	7.2	9.3	34.2	0.8	.	.
O=C(NC(=S)Nc1cccc(Cl)c1N1CCCCC1)c1cccs1	7.2	6.6	17.1	28.5	3.4	-4.7	.	.
CCCOc1ccc(-c2nc(SCc3ccccc3)[nH]c(=O)c2C#N)cc1OC	12.1	4.6	36.5*	5.3	21.6	-20.4	90.8*	-14.5	FID counter DR=>79.4
SMILES	PABP polyA inh	eIF4H inh	NS3 helicase inh	MLLE-PAM2 inh	HCV core dimer	DNA FID counter-1	NS3 hel confirm	DNA FID counter-2	others
Cc1cccnc1NC1(C(F)(F)F)N=C2SCCN2C1=O (stereo unspecified)	2.4	-5.6	15.0	7.1	-0.1	1.0	.	.
CC(=O)c1sc(NC(=O)c2ccc(COc3ccccc3Cl)o2)nc1C	3.0	3.6	41.7*	6.4	2.6	-2.8	20.6	14.9
CC1CCCN(S(=O)(=O)c2ccc(C(=O)Nc3nnc(C4=COCCO4)o3)cc2)C1 (stereo unspecified)	19.6	9.3	65.4*	4.7	-12.1	-36.6	-15.6	-29.9
CC1CCCC(C)N1C(=O)COC(=O)c1cc(F)c(F)cc1Cl (stereo unspecified)	.	.	.	2.8	.	.	.	.
CC(C)CN1C(=O)C(=O)N(CC(=O)NCCCc2ccccc2)C1=O	.	.	.	-6.4	.	.	.	.
COc1ccc(/C(C)=N/NC(=S)NCCc2ccccc2)c(O)c1	4.9	-2.4	42.5*	12.9	6.6	-9.2	8.6	-5.1
O=C1OC(/C=C/c2ccc(Cl)cc2)=NC/1=C/c1ccco1	-8.1	80.9	40.8*	-37.9	20.5	-16.9	-1.9	2.6
O=C(CSc1nccn1-c1cccc(Cl)c1)NO	1.5	-4.4	5.8	5.8	-2.1	-7.5	.	.
Cc1nnc(Cn2cnc3c2c(=O)n(C)c(=O)n3C)o1	0.5	-9.7	39.4*	3.6	8.0	-3.6	-8.6	4.0
O=c1[nH]cnc(CN2CCCCC2)c1O	.	.	.	12.6	.	.	.	.
O=c1ccc2[n+]([O-])c3ccc(O)cc3oc-2c1	?	?	36.8*	36.1	.	i	-0.5	-40.5
Cc1cccc(NC(=O)CCN2CCCCC2)c1	-8.9	-2.8	4.4	5.3	5.9	-4.2	.	.
COc1ccc(/C=C2/S/C(=N/S(=O)(=O)Cc3ccccc3)NC2=O)cc1OC	-13.3	0.4	41.8*	-0.6	4.2	-25.9	57.1*	-33.3
COc1ccc(-c2csc(NC(=O)c3ccccc3Br)c2C(=O)O)cc1	23.8	-1.7	40.6*	3.2	15.2	-9.3	59.4*	-17.6
Cc1cccc(NS(=O)(=O)c2nnc(NC(=O)c3ccc(C)c(C)c3)s2)c1	-3.6	-2.0	-2.2	4.6	13.8	-15.2	.	.
CCOc1ccc(-n2nc3cc(C)c(N)cc3n2)cc1	3.0	7.6	63.3*	-14.1	22.8	-8.5	-9.2	-0.1
O=C(CCCN1C(=O)/C(=C/c2ccco2)SC1=S)Nc1ccccc1C(=O)O	84.3*	100.2*	45.7*	7.5	6.0	6.8	72.5*	25.9

Source: PubChem (several laboratories)
